According to ChEMBL document CHEMBL3616384, “Benzimidazole derivatives protect against cytokine-induced apoptosis in pancreatic β-Cells” (Bioorg Med Chem Lett, 2015):
The source made the active and inactive calls. The calls are words filed in the database; no cut-off is given here.

Key:
[1] = (§1) Cytoprotective activity in rat INS-1E cells assessed as suppression of recombinant rat IL-1beta/recombinant mouse IFN-gamma and TNF-alpha-induced nitrite production after 48 hrs by Griess assay; type: functional, cell-based; details: for IC50: Rattus norvegicus, INS-1E, 48 h
Outline: (§2)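 Nitrite production was measured in INS-1E cells after 48 h with IL-1β 20 ng/mL, INF-γ 50 ng/mL and TNF-α 50 ng/mL plus increasing compound concentrations. Mean ± SD of 12 independent wells.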

[2] = (§3) Cytoprotective activity in rat INS-1E cells assessed as increase in recombinant rat IL-1beta/recombinant mouse IFN-gamma and TNF-alpha-suppressed glucose-stimulated insulin secretion preincubated for 48 hrs followed by KRBH buffer addition without glucose for 2 hrs and subsequently incubated with KRBH buffer in presence of glucose for 1 hr by ELISA; type: functional, cell-based; details: for EC50: Rattus norvegicus, INS-1E
Outline: (§4)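 Cytokine-exposed INS-1E cells (48 h; IL-1β 20 ng/mL, INF-γ 50 ng/mL, TNF-α 50 ng/mL) were co-treated with a compound dose series, and glucose-stimulated insulin secretion was measured. EC50 and maximum activity were derived from the dose-response. Mean ± SD of 2 independent experiments.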

[3] = (§5) Cytoprotective activity in rat INS-1E cells assessed as suppression of recombinant rat IL-1beta/recombinant mouse IFN-gamma and TNF-alpha-induced caspase-3 expression after 48 hrs by Caspase-Glo 3/7 assay; type: functional, cell-based; details: for IC50: Rattus norvegicus, INS-1E, 48 h
Outline: (§6)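 INS-1E cells were given the 48 h cytokine cocktail (IL-1β 20 ng/mL, INF-γ 50 ng/mL, TNF-α 50 ng/mL) with rising compound concentrations. Caspase-3 activity, as a direct apoptosis readout, was normalized to untreated controls. Mean ± SD of 12 independent wells.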

[4] = (§7) Cytoprotective activity in rat INS-1E cells assessed as restoration of recombinant rat IL-1beta/recombinant mouse IFN-gamma and TNF-alpha-suppressed ATP level after 48 hrs by Cell Titer-Glo assay; type: functional, cell-based; details: for EC50: Rattus norvegicus, INS-1E, 48 h
Outline: (§8)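 INS-1E rat insulinoma cells exposed 48 h to IL-1β 20 ng/mL, INF-γ 50 ng/mL and TNF-α 50 ng/mL, with or without increasing compound concentrations. Cellular ATP was measured as a viability surrogate and normalized to untreated controls.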

INS-1E [5] = test: as §3; type: functional, cell-based; outline: as §4
INS-1E [6] = test: as §1; type: functional, cell-based; outline: as §2
INS-1E [7] = test: as §5; type: functional, cell-based; outline: as §6
INS-1E [8] = test: as §7; type: functional, cell-based; outline: as §8
INS-1E [9] = test: Cytoprotective activity in rat INS-1E cells assessed as restoration of recombinant rat IL-1beta/recombinant mouse IFN-gamma and TNF-alpha-suppressed ATP level at 2 uM after 48 hrs by Cell Titer-Glo assay; type: functional, cell-based; outline: as §8
[10] = as §3, with “secretion at 5 uM” for “secretion”, “ELISA relative to control” for “ELISA”; type: functional
Outline: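 After 48 h exposure to the cytokine cocktail (IL-1β 20 ng/mL, INF-γ 50 ng/mL, TNF-α 50 ng/mL) with 5 µM compound added, INS-1E insulin secretion was measured at low (2) and high (16) glucose. Results are compared with untreated and no-cytokine cells. Mean ± SD of 2 independent experiments.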

Structure (SMILES) | %max [1] [%] | IC50 [1] [µM] | %max [2] [%] | %max [3] [%] | IC50 [3] [µM] | %max [4] [%] | EC50 [4] [µM] | %max (INS-1E [5]) | Activity (INS-1E [6]) | Activity (INS-1E [5]) | EC50 [2] [µM] | Activity (INS-1E [7]) | Activity (INS-1E [8]) | Activity (INS-1E [9]) | fold change (FC) [10]
Cc1cc2nc(-c3ccc(C(=O)N/N=C/c4ccc(O)c(O)c4)cc3)[nH]c2cc1C | 68 | 17.6 | 53 | 22 | > 30 | 73 | 16.7 |  |  |  |  |  |  |  | 
COc1ccc(/C=N/NC(=O)c2ccc(-c3nc4cc(C)c(C)cc4[nH]3)cc2)c(O)c1 | 18 | > 30 |  | 15 | > 30 | 54 | 29.3 | inactive |  |  |  |  |  |  | 
Cc1cc2nc(-c3ccc(C(=O)N/N=C/c4cccc(O)c4O)cc3)[nH]c2cc1C | 79 | 11.4 | 84 | 82 | 9.48 | 89 | 3.17 |  | Dose-dependent effect | Dose-dependent effect | 8.32 | Dose-dependent effect | Dose-dependent effect |  | 
Cc1cc2nc(-c3ccc(C(=O)N/N=C/c4cc(O)ccc4O)cc3)[nH]c2cc1C | 71 | 17.3 | 71 | 84 | 8.81 | 93 | 2.57 |  | Dose-dependent effect | Dose-dependent effect | 13.3 | Dose-dependent effect | Dose-dependent effect |  | 
Cc1cc2nc(-c3ccc(C(=O)N/N=C/c4cc(O)c(O)c(O)c4)cc3)[nH]c2cc1C | 85 | 9.47 | 91 | 68 | 18.5 | 98 | 0.968 |  | Dose-dependent effect | Dose-dependent effect | 5.41 | Dose-dependent effect | Dose-dependent effect | Active | >3
Cc1cc2nc(-c3ccc(C(=O)N/N=C/c4ccc(O)cc4O)cc3)[nH]c2cc1C | 72 | 17.5 | 64 | 75 | 16.4 | 86 | 7.28 |  |  |  |  |  |  |  | 
COc1ccc(O)c(/C=N/NC(=O)c2ccc(-c3nc4cc(C)c(C)cc4[nH]3)cc2)c1 | 20 | > 30 |  | 12 | > 30 | 61 | 25.3 | inactive |  |  |  |  |  |  | 
